Shown are actives, neighbours in structure and some others; about 5.8% of the full set was active somewhere.
Pf Dd2 growth = P. falciparum Dd2 growth inhibitors, primary screen, SYBR Green fluorescence, single dose replicates; 72 h; hits give low values; activity change, % at 10 µM; 2.3% of 94,000 active; AID 1159554, 2015; in the data active means activity change below about -80%
T cruzi growth-1 = T. cruzi intracellular proliferation inhibitors, primary screen, cell-based, beta-gal Tulahuen parasites, NIH3T3 host, luminescence | T. cruzi beta-gal in NIH3T3, GalScreen luminescence, 90 h | inhibition, % at 8.34 µM | 5.9% of 77,000 active;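 active means mean inhibition above about 93%, with at least 55% of replicates each passing it, limit read from the data, passing the limit was not always enough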
KDM4C inh = inhibitors of GASC-1 (KDM4C) histone demethylase, primary screen, biochemical, single concentration HTS. AID 720574, 2013. Lysine-specific demethylase 4C (Homo sapiens), Q9H3R0. 0.15% of 96,000 active. GST-KDM4C 2-372, H3K9me3 peptide, LANCE TR-FRET. inhibition, % at 12.5 µM;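 active means mean replicate inhibition above about 25%, with at least 55% of replicates also reaching it, limit read from the data, passing the limit was not always enough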
Target sequence (Q9H3R0 2-372 limits assumed): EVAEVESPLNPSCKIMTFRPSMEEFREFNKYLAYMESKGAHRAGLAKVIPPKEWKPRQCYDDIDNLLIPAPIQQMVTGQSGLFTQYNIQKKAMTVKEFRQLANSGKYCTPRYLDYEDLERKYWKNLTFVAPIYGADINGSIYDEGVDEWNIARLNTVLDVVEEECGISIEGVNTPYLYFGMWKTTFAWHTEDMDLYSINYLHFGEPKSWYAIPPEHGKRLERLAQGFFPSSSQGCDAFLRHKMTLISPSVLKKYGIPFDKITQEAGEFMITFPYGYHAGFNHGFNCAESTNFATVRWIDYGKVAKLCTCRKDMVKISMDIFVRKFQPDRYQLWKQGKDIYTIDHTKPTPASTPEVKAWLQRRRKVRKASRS
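Material: N-terminal GST-fused human GASC-1 (KDM4C) fragment, residues 2-372. Input: 10 nM enzyme. Incubation: enzyme reaction 30 min, then detection 60 min, both room temperature. Doses: one test concentration per compound. Read-out basis: inhibition from TR-FRET ratio decrease. Detection: LANCE TR-FRET, excitation 340 nm, emissions 618 and 671 nm.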
IDH1 R132H inh = inhibitors of IDH1 R132H reductase, primary screen, biochemical, plate reader, single point; 0.18% of 70,000 active; AID 624101, 2012; diaphorase/resazurin fluorescence, 60 min; inhibition, % at 10 µM; in the data active means inhibition above about 34%;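 further: 0% = DMSO and 100% = no enzyme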
T cruzi growth-2 = T. cruzi intracellular proliferation inhibitors, confirmation, cell-based, NIH3T3 host, beta-gal parasite, luminescence, cherry-pick. shares compounds with T cruzi growth-1. T. cruzi beta-gal in NIH3T3, GalScreen luminescence, 90 h. 72% of 5,600 active. inhibition, % at 8.35 µM;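 active means mean replicate inhibition above about 95% and at least 55% of replicates individually reaching it, limit read from the data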
T cruzi growth-3 = inhibitors of intracellular T. cruzi replication, confirmation, NIH3T3 host cells, beta-gal parasites, cherry-pick, set 2 | shares compounds with T cruzi growth-1 | T. cruzi beta-gal in NIH3T3, GalScreen luminescence, 90 h | inhibition, % at 2.09 µM | 21% of 5,600 active;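 active means mean inhibition above about 95%, with at least 55% of replicates also reaching it, limit read from the data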;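 further: plate controls were neutral control median for no effect and positive control median for full effect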
3T3 cytotox = cytotoxicity in mouse NIH/3T3 fibroblasts, confirmation, cytotoxicity control for T. cruzi proliferation inhibitor project, cell-based, cherry-pick, single point. shares compounds with T cruzi growth-1. NIH/3T3 viability, CellTiter-Glo ATP luminescence, 90 h. cytotoxicity (signal decrease), % at 8.35 µM. 14% of 5,600 active. AID 651742, 2012;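 active means mean signal decrease across replicates above about 35% based on untreated-well scatter, with enough replicates individually passing, limit read from the data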;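 further: 0% = median of neutral control wells and 100% = median of positive control wells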
NIH3T3 tox 2 = NIH/3T3 fibroblast cytotoxicity, confirmation, cytotoxicity control, cell-based, cherry-pick, single point, set 2. 56% of 5,600 active. inhibition, % at 24.9 µM. NIH/3T3 viability, CellTiter-Glo ATP luminescence, 90 h. shares compounds with T cruzi growth-1. AID 651744, 2012;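 active means mean loss of cell viability signal at or above a set limit, and enough replicates individually reaching it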;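 further: 0% = median of neutral control wells and 100% = median of positive control wells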
The depositor's hits bear a star; ! = not active in a repeat.

`O=C(C[C@H]1CC[C@H]2[C@@H](COC[C@H](O)CN2Cc2cc(F)ccc2F)O1)NCc1ccc(Cl)cc1` gave Pf Dd2 growth -50, T cruzi growth-1 inconclusive, KDM4C inh 1, T cruzi growth-2 40, T cruzi growth-3 11, 3T3 cytotox 3 and NIH3T3 tox 2 17.
COc1ccc(S(=O)(=O)N(C)C[C@@H]2Oc3cc(C#CC4CCCCC4)ccc3S(=O)(=O)N([C@@H](C)CO)C[C@@H]2C)cc1 was read as Pf Dd2 growth -84*!, T cruzi growth-1 111*!, KDM4C inh 3, IDH1 R132H inh 1, T cruzi growth-2 92, T cruzi growth-3 78, 3T3 cytotox -10 and NIH3T3 tox 2 59*.
Screening CCCC#Cc1ccc([C@@H]2[C@H](C#N)N(C(=O)C3CCC3)[C@H]2CO)cc1 returned Pf Dd2 growth -46, T cruzi growth-1 inconclusive, KDM4C inh 0, T cruzi growth-2 101*, T cruzi growth-3 105*, 3T3 cytotox 26 and NIH3T3 tox 2 30*.
O=C(NC[C@@H]1[C@H](c2ccccc2)[C@H](CO)N1C(=O)Cc1cccnc1)C1CC1 was read as Pf Dd2 growth -1, T cruzi growth-1 -7 and KDM4C inh 2.
`C[C@H](CO)N1C[C@H](C)[C@@H](CN(C)C(=O)C2CCCCC2)OCCCC[C@H](C)Oc2ccc(NC(=O)Nc3ccc(C(F)(F)F)cc3)cc2C1=O` gave Pf Dd2 growth -28, T cruzi growth-1 120*, KDM4C inh 0, IDH1 R132H inh 2, T cruzi growth-2 97*, T cruzi growth-3 110*, 3T3 cytotox 4 and NIH3T3 tox 2 19.
Screening COc1ccc2c3c([nH]c2c1)[C@H](CO)NCC31CCN(S(=O)(=O)c2ccccc2)CC1 returned Pf Dd2 growth -77 and KDM4C inh -1.
Cc1cccc(-c2ccc([C@@H]3[C@@H](CO)N4CCCCN(C(=O)c5cccnc5)C[C@H]34)cc2)c1 was read as Pf Dd2 growth 11, T cruzi growth-1 inconclusive, KDM4C inh 1, T cruzi growth-2 56, T cruzi growth-3 -12, 3T3 cytotox 11 and NIH3T3 tox 2 30*.
For C[C@@H]1CN([C@H](C)CO)C(=O)c2ccccc2-c2ccccc2CO[C@H]1CN(C)S(=O)(=O)c1cccs1 the results were Pf Dd2 growth 14, T cruzi growth-1 inconclusive, KDM4C inh 1, T cruzi growth-2 89, T cruzi growth-3 15, 3T3 cytotox 21 and NIH3T3 tox 2 inconclusive.
For COc1ccccc1-c1ccc2c(c1)O[C@H](CN(C)S(=O)(=O)c1ccc(F)cc1)[C@@H](C)CN([C@@H](C)CO)S2(=O)=O the results were Pf Dd2 growth -68, T cruzi growth-1 103*, KDM4C inh 0, IDH1 R132H inh 0, T cruzi growth-2 101*, T cruzi growth-3 59, 3T3 cytotox 24 and NIH3T3 tox 2 48*.
O=C(CSc1nc2ccccc2c(=O)n1Cc1ccco1)c1ccc(Br)cc1 was read as IDH1 R132H inh 0.
For C[C@@H]1CN([C@H](C)CO)C(=O)c2cc(NC(=O)C3CCCCC3)ccc2O[C@@H](C)CCCCO[C@H]1CN(C)C(=O)NC1CCCCC1 the results were Pf Dd2 growth -26, T cruzi growth-1 114*, KDM4C inh 7, T cruzi growth-2 98*, T cruzi growth-3 90, 3T3 cytotox -21 and NIH3T3 tox 2 37.
For C[C@H]1CN([C@@H](C)CO)S(=O)(=O)c2ccc(-c3ccccc3)cc2O[C@H]1CN(C)Cc1cccnc1 the results were Pf Dd2 growth -22, T cruzi growth-1 94 and KDM4C inh 1.

Assay outcomes deposited in PubChem by Broad Institute.
